Laboratory results from ChEMBL document CHEMBL4765355, “Synthesis of adenine dinucleosides SAM analogs as specific inhibitors of SARS-CoV nsp14 RNA cap guanine-N7-methyltransferase” (Eur J Med Chem, 2020).
pIC50, pKd: −log10 of the molar value. The source made the active and inactive calls. The rule behind the calls is not given here.

Key:
[1] = test system: Orthopoxvirus vaccinia; test: Inhibition of 2'-O-methyltransferase activity of Vaccinia virus VP39 at 200 uM
[2] = target: RNA-N7 MTase (mRNA cap guanine-N(7) methyltransferase) (Homo sapiens, UniProt O43148); test: Inhibition of N-terminal His6-tagged human RNA-N7 MTase expressed in Escherichia coli using GpppAC4 and [3H]SAM as substrate at 50 uM preincubated with enzyme followed by substrate addition and measured after 30 mins by filter binding assay; settings: probe GpppAC4 and [3H]SAM
RNA-N7 MTase (mRNA cap guanine-N(7) methyltransferase), sequence (O43148 whole entry): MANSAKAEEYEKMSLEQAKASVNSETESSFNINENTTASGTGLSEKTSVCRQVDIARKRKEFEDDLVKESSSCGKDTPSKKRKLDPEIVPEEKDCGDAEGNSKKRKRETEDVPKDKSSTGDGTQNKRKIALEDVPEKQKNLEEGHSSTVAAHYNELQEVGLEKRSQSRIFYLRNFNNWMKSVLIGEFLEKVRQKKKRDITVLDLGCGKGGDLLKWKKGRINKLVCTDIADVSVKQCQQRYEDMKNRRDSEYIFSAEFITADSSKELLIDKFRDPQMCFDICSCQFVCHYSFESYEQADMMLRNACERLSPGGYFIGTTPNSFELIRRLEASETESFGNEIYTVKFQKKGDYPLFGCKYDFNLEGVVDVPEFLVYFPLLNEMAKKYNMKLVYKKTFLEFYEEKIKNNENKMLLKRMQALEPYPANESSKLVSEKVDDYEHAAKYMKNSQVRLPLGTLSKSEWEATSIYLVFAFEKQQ
Outline: (§1)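 Filter binding assay in 40 mM Tris-HCl pH 8.0, 1 mM DTT, 1 mM MgCl2, 2 µM SAM, 0.1 µM 3H-SAM and 0.7 µM GpppAC4 RNA. Enzyme is nsp14 (50 nM), hRNMT (50 nM) or vaccinia D1–D12 (41 U). Compound is at 50 µM with 5% final DMSO. Reactions run 30 min at 30 °C, are stopped by ice-cold water dilution, and 3H on DEAE filters is counted. Percent inhibition is relative to a 5% DMSO control, mean of three experiments.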

[3] = Binding affinity to SARS-CoV nsp14 by TSA based analysis; design: species or system Severe acute respiratory syndrome-related coronavirus
Outline: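 Thermal shift assay with nsp14 (5 µM) in HEPES pH 7.5/NaCl/SYPRO orange, using increasing compound concentrations and a 20–95 °C ramp. Apparent KD is obtained by nonlinear regression with a one-site specific binding Hill slope equation.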

[4] = test system: Severe acute respiratory syndrome-related coronavirus; test: Binding affinity to SARS-CoV nsp14 assessed as increase in melting temperature at 1 mM at pH 7.5 by differential scanning fluorimetry
Outline: (§2)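 Purified SARS-CoV nsp14 (5 µM) in 20 mM HEPES pH 7.5, 150 mM NaCl and 1X SYPRO orange, with 1 mM compound (DMSO stock; SAM and sinefungin from water). Protein is mixed with compound before dye is added. Fluorescence is read from 20 to 95 °C at 0.2 °C/min. Tm comes from curve fitting, and ΔTm is taken against a 5% DMSO control.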

[5] = test system: Severe acute respiratory syndrome-related coronavirus; test: Inhibition of N7-MTase activity of N-terminal His6-tagged SARS-CoV nsp14 expressed in Escherichia coli using GpppAC4 and [3H]SAM as substrate at 50 uM preincubated with enzyme followed by substrate addition and measured after 30 mins by filter binding assay; outline: as §1
[6] = test system: Severe acute respiratory syndrome-related coronavirus; test: Binding affinity to SARS-CoV nsp14 assessed as melting temperature at 1 mM at pH 7.5 by differential scanning fluorimetry; outline: as §2
[7] = test system: Zika virus; test: Inhibition of 2'-O-methyltransferase in Zika virus at 200 uM
[8] = target: mRNA cap guanine-N(7) methyltransferase (Homo sapiens, UniProt O43148); test: Inhibition of N-terminal His6-tagged human RNA-N7 MTase expressed in Escherichia coli using GpppAC4 and [3H]SAM as substrate preincubated with enzyme followed by substrate addition and measured after 30 mins by filter binding assay
mRNA cap guanine-N(7) methyltransferase, sequence (O43148 whole entry): as above
Outline: (§3)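 Dose-response filter binding assay with nsp14 or hRNMT (each 50 nM) pre-incubated with increasing compound concentrations (5% final DMSO). Then 0.7 µM GpppAC4, 2 µM SAM and 0.1 µM 3H-SAM are added in Tris pH 8.0/DTT/MgCl2, 30 min at 30 °C. IC50 is taken from a Hill slope fit, mean of three independent experiments.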

[9] = Inhibition of N7-MTase activity of N-terminal His6-tagged SARS-CoV nsp14 expressed in Escherichia coli using GpppAC4 and [3H]SAM as substrate preincubated with enzyme followed by substrate addition and measured after 30 mins by filter binding assay; design: species or system Severe acute respiratory syndrome-related coronavirus; outline: as §3
[10] = test system: Dengue virus; test: Inhibition of 2'-O-methyltransferase in Dengue virus at 200 uM
[11] = test system: Orthopoxvirus vaccinia; test: Inhibition of N7-MTase activity of Vaccinia virus mRNA capping enzyme D1/D12 complex using GpppAC4 and [3H]SAM as substrate at 50 uM preincubated with enzyme followed by substrate addition and measured after 30 mins by filter binding assay; outline: as §1
[12] = test system: West Nile virus; test: Inhibition of 2'-O-methyltransferase in West-Nile virus at 200 uM
[13] = test system: Severe acute respiratory syndrome-related coronavirus; test: Inhibition of 2'-O-MTase activity of SARS-CoV nsp10/16 complex at 200 uM

Row | Structure (SMILES) | inhibition [1] | inhibition at 0.5 h, 50 µM [2] [%] | pKd [3] | ΔTm [4] [°C] | inhibition [5] [%] | Tm [6] [°C] | inhibition [7] | pIC50 [8] | pIC50 [9] | inhibition [10] | inhibition [11] [%] | inhibition [12] | inhibition [13]
1 | Nc1ncnc2c1ncn2[C@@H]1OC(CN(CCO[C@@H]2[C@H](O)C(CO)O[C@H]2n2cnc3c(N)ncnc32)S(=O)(=O)c2ccc(Cl)c([N+](=O)[O-])c2)[C@@H](O)[C@H]1O (single isomer, unassigned) | inactive | 33.9 | 5.89 | 10.8 | 97.2 | > 40 | inactive | 3.61 | 6.22 | inactive | 2.8 | inactive | inactive
2 | COc1ccc(S(=O)(=O)N(CCO[C@@H]2[C@H](O)C(CO)O[C@H]2n2cnc3c(N)ncnc32)CC2O[C@@H](n3cnc4c(N)ncnc43)[C@H](O)[C@@H]2O)c([N+](=O)[O-])c1 (single isomer, unassigned) | inactive | 31.8 |  | 4.6 | 96.6 | > 40 | inactive | < 3.30 | 5.41 | inactive | 4.6 | inactive | inactive
